CCR6 antagonist – antagonists of human CCR6 receptor | P51684 | CHO-K1 CCR6 PathHunter beta-arrestin, luminescence, CCL20-stimulated | inhibition, % at 20 µM | 340,000 compounds, 0.49% hits;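 active = compounds whose inhibition of the agonist-driven luminescence signal at 20 µM reaches about 50%, limit read from the data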;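 also: cells stimulated with CCL20 at 14 nM final; plate controls were DMSO with CCL20 for no effect and DMSO without agonist for full effect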
CXCR6 inh – inhibitors of human CXCR6 receptor. CHO-K1 PathHunter CXCR6 beta-arrestin, luminescence. inhibition, % at 20 µM. 360,000 compounds, 0.36% hits; in the data active = inhibition above about 34%, passing the limit was not always enough;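 also: antagonist mode with CXCL16 agonist at 10 nM final; 0% = 10 nM CXCL16 with DMSO and 100% = unstimulated wells without agonist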
EBI2 antag – blocks human EBI2 receptor beta-arrestin signaling; 360,000 compounds, 0.81% hits; P32249; inhibition, % at 5 µM; EBI2 beta-arrestin recruitment, luminescence, 7a,25-OHC stimulated; in the data active = inhibition above about 38%;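 also: enzyme fragment complementation signal reports receptor beta-arrestin coupling in cells; 0% = agonist plus DMSO wells and 100% = wells without agonist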
APJ agonist – agonists of human APJ apelin receptor. CHO-K1 APJ PathHunter beta-arrestin, luminescence; 0% DMSO wells, 100% apelin. 330,000 compounds, 0.11% hits. activation, % at 20 µM. AID 2520;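 active = activation more than six SD over the plate average, tested at 20 µM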;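 also: 0% = DMSO alone and 100% = apelin-13 at 10 nM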
Target sequence (P35414 whole entry, looked up): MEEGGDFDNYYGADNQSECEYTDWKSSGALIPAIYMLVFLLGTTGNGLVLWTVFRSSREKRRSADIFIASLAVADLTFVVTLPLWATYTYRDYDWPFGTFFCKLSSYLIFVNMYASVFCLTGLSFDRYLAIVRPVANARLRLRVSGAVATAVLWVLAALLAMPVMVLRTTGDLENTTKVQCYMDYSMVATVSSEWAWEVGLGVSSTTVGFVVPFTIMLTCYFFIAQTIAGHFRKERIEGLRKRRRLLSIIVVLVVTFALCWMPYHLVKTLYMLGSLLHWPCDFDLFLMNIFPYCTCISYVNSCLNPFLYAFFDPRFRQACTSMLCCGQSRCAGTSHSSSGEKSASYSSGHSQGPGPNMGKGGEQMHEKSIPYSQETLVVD
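Assay system: engineered CHO-K1 APJ arrestin reporter cells; Amount: 1000 CHO-K1 reporter cells seeded per well; Dosing: one dose, 20 µM compound, 1% DMSO; Times: compound stimulation 90 min at 25 °C, detection 60 min; Measured by: luminescent beta-gal fragment complementation, chemiluminescent substrate; Read-out: APJ–arrestin association signal; Controls: DMSO vs Apelin-13 10 nM.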
APJ antag – APJ receptor antagonism; inhibition, % at 20 µM; 330,000 compounds, 0.32% hits; P35414; CHO-K1 APJ beta-arrestin complementation, luminescence;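 active = inhibition above about 40% at 20 µM, limit read from the data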;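 also: cells challenged with 10 nM apelin-13 agonist together with compound; plate controls were apelin-13 plus DMSO wells for no effect and DMSO wells lacking apelin-13 for full effect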
EBI2 conf – EBI2 (human) antagonism, single concentration confirmation; shares compounds with EBI2 antag; EBI2 beta-arrestin luminescence, 7a,25-OHC antagonism; inhibition, % at 5 µM; 2,400 compounds, 29% hits;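 active = inhibition of at least 50%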
EBI2 ag – activates EBI2, counter-screen for EBI2 antagonists. 2,400 tested, under 10 active. EBI2-expressing cells, agonist mode, luminescence, 60 min; 0% vehicle, 100% 7α,25-dihydroxycholesterol control. shares compounds with EBI2 antag. AID 652000. activation, % at 5 µM;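 active = activation of at least 50%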
bGal cs – beta-galactosidase inhibition counter-screen. shares compounds with EBI2 antag. purified beta-galactosidase, luminescent Galacton Star, 15 min. inhibition, % at 5 µM. 2,400 compounds, 1% hits. AID 652176;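 active = replicate-average signal at least 3 plate SD below neutral wells, shown as high inhibition, flagging enzyme-inhibiting false positives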;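 also: 0% = DMSO wells with enzyme and 100% = wells lacking enzyme; higher means stronger loss of beta-gal luminescence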
Active calls of the source: *; x = not tested or not shown. In the library only some 1.5% were active in any assay of this set; here they are far more common.

SMILES	CCR6 antagonist	CXCR6 inh	EBI2 antag	APJ agonist	APJ antag	EBI2 conf	EBI2 ag	bGal cs
CCC(=O)Nc1c(C#N)c2nc3ccccc3nc2n1C1CCCCC1	10	2	2	-4	10	x	x	x
COc1ccc(-c2nnnn2-c2ccc(F)cc2F)cc1	13	8	10	0	-7	x	x	x
COc1cccc(NC(=O)C2CCC(CNS(=O)(=O)c3cccs3)CC2)c1 (configuration not stated)	1	-1	47*	-5	14	29	1	-15
CCOc1ccc(C=NNc2ccc(S(=O)(=O)Nc3ccccc3C(=O)O)cc2[N+](=O)[O-])cc1	x	24	8	-9	25	x	x	x
Cc1ccc(C(=O)Cn2c(C(=O)/C=C/c3ccccc3)nc3ccccc32)cc1	22	17	48*	2	8	36	0	7
CCN(CC)CCSc1nnc2c3cc(F)ccc3n(Cc3ccccc3)c2n1	8	6	56*	-2	4	21	0	6
Cc1ccnc(NCn2nnc3ccccc32)c1	-4	-8	-18	0	4	x	x	x
CCOC(=O)Cc1nnc(NC(=O)CSc2ncc(-c3ccccc3)nn2)s1	1	-3	4	0	-16	x	x	x
CCN(CC(=O)NCc1ccc(F)cc1)C(=O)C(C)Oc1cccc(Cl)c1 (configuration not stated)	2	0	1	-3	15	x	x	x
COc1cccc(SCc2noc(C(=O)NC(C)C)c2C(=O)NC(C)C)c1	11	1	-7	-2	15	x	x	x
COc1ccc(C2=Nn3c(nnc3-c3ccccc3OC)SC2)cc1OC1CCOC1 (configuration not stated)	-12	-1	-31	-1	-5	x	x	x
CCCCCn1c(SCc2ccncc2)nc2cc(C(=O)NCc3ccco3)ccc2c1=O	17	16	38*	-4	-8	21	0	6
COc1cccc(OCC(O)CN2CCN(c3ccc(Cl)cc3)CC2)c1 (configuration not stated)	3	-5	13	-3	6	x	x	x
COc1ccc(NC(=O)CCC(=O)Nc2nnc(C3CCCCC3)s2)c(OC)c1	18	1	-9	-2	6	x	x	x
CC(=O)c1cc(C(=O)N2CCCC(CCC(=O)N(C)CCc3ccccn3)C2)cs1 (configuration not stated)	-13	-2	4	-1	5	x	x	x
COc1ccc(Cl)cc1-c1cc(C(=O)NCc2ccccc2)[nH]n1	x	0	2	x	x	x	x	x
CCc1c(C(=O)N/N=C/c2ccc(OCc3ccc(F)cc3)c(OC)c2)nnn1-c1nonc1N	-15	1	33	3	6	x	x	x
OCCCNc1ncnc2c1ncn2[C@H]1CN(Cc2ccco2)C[C@@H](CO)O1	x	-4	-6	x	x	x	x	x
CC(C)CN1C(=O)N(c2ccc(Cl)cc2)C(C)(O)CC1(C)C (configuration not stated)	2	5	8	-3	7	x	x	x
CSc1ccc(C2=CC(=O)C[C@H](c3ccc(F)cc3)C2)cc1	28	2	66*	-4	10	50*	-1	-7
CCc1nc2ccc(C(=O)NCCOc3ccc(OC)cc3)cn2c1N(C)CCCc1ccccc1	x	16	58*	x	x	43	-1	-8
Cc1cc(C)c(C#N)c(SCC(O)COc2ccc(Br)cc2)n1 (configuration not stated)	8	5	65*	1	-16	37	0	-1
CCc1ccc(NC(=O)[C@H](C)NC(=O)C2CCN(C(=O)[C@@H](N)C(C)C)CC2)cc1	12	9	-7	-1	7	x	x	x
COc1ccc(-n2nnnc2C(c2ccccc2OC(F)(F)F)N2CCN(C/C=C/c3ccccc3)CC2)cc1 (configuration not stated)	x	11	90*	x	x	55*	2	12
CCC(=O)NC(=S)NNC(=O)c1ccc(OC)cc1	24	17	-3	-1	13	x	x	x
SMILES	CCR6 antagonist	CXCR6 inh	EBI2 antag	APJ agonist	APJ antag	EBI2 conf	EBI2 ag	bGal cs
N#Cc1ccc(OCC(=O)N2CCN(S(=O)(=O)c3cccc(Cl)c3)CC2)cc1	7	-6	54*	-1	-10	21	1	8
COC(=O)C1Cc2ccccc2CN1S(=O)(=O)c1ccc(C)cc1 (configuration not stated)	0	7	8	1	-10	x	x	x
COc1cc(F)c(C2=CC(=O)C[C@H](c3ccc(Cl)cc3)C2)cc1F	6	10	58*	-3	4	44	0	3
COc1cccc(/C=C/C(=O)N2CCN(S(=O)(=O)c3ccccc3)CC2)c1OC	8	1	45*	-4	6	20	0	3
Cc1ccc(NC(=O)CN2CCN(C(=O)C3CC3)CC2)c(F)c1	x	1	-3	x	x	x	x	x
CN(C)C(=O)c1cccc(-c2cnc3c(NC=O)cc(-c4ccccc4Cl)cn23)c1	x	-1	62*	x	x	29	0	5
COc1ccc2nc(C)cc(SCC(=O)NNC(=O)COc3ccc(C)cc3)c2c1	-15	-2	67*	-2	18	17	2	7
COc1cccc(Sc2nc(-c3ccccc3)ncc2S(C)(=O)=O)c1	13	5	14	-1	-4	x	x	x
CC(=O)N1N=C(c2ccccc2)CC1c1cn(Cc2ccccc2)c2ccccc12 (configuration not stated)	18	8	49*	-1	-2	29	-1	-1
COc1cccc(-c2c(-c3ccccc3OC)ncn2Cc2cccc(-c3ccccc3)c2)c1	x	x	15	x	x	x	x	x
COc1cc(C(=O)C(=O)N2CCN(c3ccccc3)CC2)cc(OC)c1OC	x	x	5	x	x	x	x	x
COC(=O)[C@]12CCCCC=C1N(Cc1cccc3ccccc13)C(=O)[C@H](CC(=O)NCCCCc1ccccc1)C2	x	13	47*	x	x	36	1	4
CC1CCN(C(=O)c2ccc3ccccc3c2)CC1	27	0	46*	3	5	48	0	-1
Cc1ccccc1C(=O)Nc1ccnn1C1CCN(C(C)Cc2ccccc2F)CC1 (configuration not stated)	12	2	2	-1	7	x	x	x
COc1ccc(/C=C/C(=O)N2CCN(S(=O)(=O)/C=C/c3ccccc3)CC2)cc1OC	3	-14	89*	-2	-6	73*	0	-20
COc1cc2nc(CN3CCN(S(=O)(=O)c4ccccc4C(F)(F)F)CC3)[nH]c(=O)c2cc1OC	9	-2	64*	4	16	22	1	-10
O=C(/C=C/c1cccc(Br)c1)NCC1CCCCC1	21	-2	43*	-3	0	35	-1	-18
